Data reported in ChEMBL document CHEMBL1152313, “Cytotoxic and HIF-1alpha inhibitory compounds from Crossosoma bigelovii” (J Nat Prod, 2009).
Calls of active or inactive are those of the source. The rule behind the calls is not given here.

How the values were obtained:
[1] = target: T1, Hypoxia inducible factors; HIF-1-alpha, HIF-2-alpha (Homo sapiens, UniProt Q16665+Q99814); experiment: Inhibition of HIF1 activation in human U251 cells stably transfected in pGL2-TK-HRE plasmid under hypoxic condition after 16 to 24 hrs by luciferase reporter gene assay; format: cell-based; conditions: u-251
U-251 [2] = experiment: Growth inhibition of human U251 cells stably transfected with pGL2-TK-HRE plasmid after 24 hrs; format: cell-based; conditions: u-251, 24 h
U-251 [3] = experiment: Growth inhibition of human U251 cells stably transfected with pGL3 plasmid after 24 hrs; format: cell-based; conditions: u-251, 24 h
A549 = experiment: Cytotoxicity against human A549 cells by MTT assay; format: functional
HT-29 = experiment: Cytotoxicity against human HT-29 cells by MTT assay; format: functional
Outline: (§1)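 Cells were grown in MEM with 10% fetal calf serum, 0.1 g L⁻¹ penicillin G and 0.1 g L⁻¹ streptomycin sulfate. They were seeded into 96-well plates one day before dosing and incubated overnight at 37 °C. Compounds were dissolved in DMSO, diluted in medium to several concentrations and left on the cells for six days. Survival was read colorimetrically by MTT at 547 nm, with adriamycin as reference.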

MCF7 = experiment: Cytotoxicity against human MCF7 cells by MTT assay; format: functional; outline: as §1
U-251 [4] = experiment: Reduction in VEGF mRNA expression in wild type human U251 cells under hypoxic condition after 8 hrs; format: functional, cell-based
Outline: (§2)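 Wild-type U251 cells treated 8 or 16 h under hypoxia (1% O₂, 37 °C). Total RNA isolated; 500 ng reverse-transcribed (10 min 25 °C, 30 min 48 °C, 5 min 95 °C). VEGF or CA9 transcript quantified by real-time PCR on 5 ng cDNA in triplicate (2 min 50 °C, 10 min 95 °C, then 40 cycles of 15 s 95 °C and 1 min 60 °C).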

U-251 [5] = experiment: Inhibition of HIF1alpha protein expression in wild type human U251 cells under hypoxic condition at 0.025 uM treated 8 hrs before hypoxia induction; format: functional, cell-based
U-251 [6] = experiment: Inhibition of HIF1alpha protein expression in wild type human U251 cells under hypoxic condition at 0.025 uM treated 16 hrs before hypoxia induction; format: functional, cell-based
[7] = target: T1, Hypoxia inducible factors; HIF-1-alpha, HIF-2-alpha; experiment: Inhibition of HIF1 activation in human U251 cells transiently transfected in pGL2-TK-HRE plasmid under hypoxic condition at 0.1 to 0.005 uM after 16 hrs by luciferase reporter gene assay; format: cell-based; conditions: U-251
Outline: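 Wild-type U251 cells transiently transfected with pGL2-TK-HRE using Effectene for 16 h. Medium then changed and compound added for 16 h under hypoxia (1% O₂, 5% CO₂, 37 °C) or normoxia (21% O₂). Luciferase read with Steady Glo reagent.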

[8] = target: T1, Hypoxia inducible factors; HIF-1-alpha, HIF-2-alpha; experiment: Inhibition of HIF1 activation in human U251 cells stably transfected in pGL3 plasmid under hypoxic condition assessed as reduction of luciferase expression at 0.062 uM after 16 to 24 hrs by luciferase reporter gene assay; format: cell-based; set-up: scale not given: the % may be the effect or the level left; conditions: U-251
U-251 [9] = experiment: Reduction in VEGF mRNA expression in wild type human U251 cells under hypoxic condition after 16 hrs; format: functional, cell-based; outline: as §2
[10] = target: T1, Hypoxia inducible factors; HIF-1-alpha, HIF-2-alpha; experiment: Inhibition of HIF1 activation in human U251 cells stably transfected in pGL2-TK-HRE plasmid under hypoxic condition assessed as reduction of luciferase expression at 0.062 uM after 16 to 24 hrs by luciferase reporter gene assay; format: cell-based; set-up: scale not given: the % may be the effect or the level left; conditions: U-251
U-251 [11] = experiment: Reduction in carbonic anhydrase 9 mRNA expression in wild type human U251 cells under hypoxic condition at 0.1 uM after 16 hrs; format: functional, cell-based; outline: as §2
U-251 [12] = experiment: Reduction in carbonic anhydrase 9 mRNA expression in wild type human U251 cells under hypoxic condition at 0.1 uM after 8 hrs; format: functional, cell-based; outline: as §2

Structure (SMILES) | EC50 [1] [µM] | Activity (U-251 [2]) | Activity (U-251 [3]) | GI50 (A549) [nM] | GI50 (HT-29) [µM] | GI50 (MCF7) [nM] | further results
CO[C@H]1C[C@H](O[C@H]2CC[C@]3(C=O)[C@H]4CC[C@]5(C)[C@@H](C6=CC(=O)OC6)CC[C@]5(O)[C@@H]4CC[C@]3(O)C2)O[C@H](C)[C@H]1O[C@@H]1O[C@H](CO[C@@H]2O[C@H](CO)[C@@H](O)[C@H](O)[C@H]2O)[C@@H](O)[C@H](O)[C@H]1O | 0.04 | Non-toxic | Non-toxic | – | – | – | –
CO[C@H]1C[C@H](O[C@H]2CC[C@]3(C=O)[C@H]4CC[C@]5(C)[C@@H](C6=CC(=O)OC6)CC[C@]5(O)[C@@H]4CC[C@]3(O)C2)O[C@H](C)[C@H]1O[C@@H]1O[C@H](CO)[C@@H](O)[C@H](O)[C@H]1O | – | Non-toxic | Non-toxic | – | – | – | –
CO[C@H]1[C@H](O[C@H]2CC[C@]3(C=O)[C@H]4CC[C@]5(C)[C@@H](C6=CC(=O)OC6)CC[C@]5(O)[C@@H]4CC[C@]3(O)C2)O[C@H](C)C[C@H]1O[C@@H]1O[C@H](CO)[C@@H](O)[C@H](O)[C@H]1O | 0.6 | Non-toxic | Non-toxic | 8 | 0.07 | 10 | –
Cc1cc(=O)c2c(O)cc(O[C@@H]3O[C@H](CO[C@@H]4O[C@@H](C)[C@H](O)[C@@H](O)[C@H]4O)[C@@H](O)[C@H](O)[C@H]3O)cc2o1 | – | – | – | 400 | 6 | 800 | –
COc1c(O[C@@H]2O[C@H](CO[C@@H]3O[C@@H](C)[C@H](O)[C@@H](O)[C@H]3O)[C@@H](O)[C@H](O)[C@H]2O)cc2oc(C)cc(=O)c2c1O | – | – | – | 400 | 6 | 800 | –
CC[C@@]1(O)C(=O)OCc2c1cc1n(c2=O)Cc2cc3c(CN(C)C)c(O)ccc3nc2-1 | – | – | – | – | – | – | Activity (U-251 [4]): inactive
C[C@@H]1O[C@@H](O[C@H]2CC[C@]3(C=O)[C@H]4CC[C@]5(C)[C@@H](C6=CC(=O)OC6)CC[C@]5(O)[C@@H]4CC[C@]3(O)C2)[C@H](O)[C@H](O)[C@H]1O [CONVALLATOXIN] | 0.02 | Non-toxic | Non-toxic | – | – | – | Activity (U-251 [5]): Active; Activity (U-251 [6]): Active; Activity (U-251 [4]): Active; Activity [7]: Active; Activity [8]: 50%; Activity (U-251 [9]): Active; Activity [10]: 77%; Activity (U-251 [11]): Active; Activity (U-251 [12]): Active
COc1cccc2c1C(=O)c1c(O)c3c(c(O)c1C2=O)C[C@@](O)(C(=O)CO)C[C@@H]3O[C@H]1C[C@H](N)[C@H](O)[C@H](C)O1 [DOXORUBICIN] | 0.12 | – | – | 7 | 0.06 | 100 | –
COc1cc(O)c2c(=O)cc(C)oc2c1 [EUGENIN] | – | – | – | 14000 | 25 | 10000 | –
Cc1cc(=O)c2c(O)cc(O)cc2o1 [NOREUGENIN] | – | – | – | > 50000 | > 50 | > 50000 | –
COc1c(O)cc2oc(C)cc(=O)c2c1O [PISONIN B] | – | – | – | 225000 | 180 | > 450000 | –
C[C@]12CC[C@H]3[C@@H](CC[C@]4(O)C[C@@H](O)CC[C@]34C=O)[C@@]1(O)CC[C@@H]2C1=CC(=O)OC1 [STROPHANTHIDIN] | – | Non-toxic | Non-toxic | – | – | – | –
